Data reported in ChEMBL document CHEMBL3856282, “Design and synthesis of purine analogues as highly specific ligands for FcyB, a ubiquitous fungal nucleobase transporter” (Bioorg Med Chem, 2016).
Calls of active or inactive are those of the source. The calls are words filed in the database; no cut-off is given here.

Assays:
Aspergillus nidulans [1] = assay: Inhibition of Aspergillus nidulans FcyB expressed in germinating conidiospores of UapA, UapC, AzgA, FurD, FurA, FcyB, CntA transporter deficient Aspergillus nidulans assessed as suppression of [2,8 3H]-hypoxanthine uptake at 0.5 mM after 1 min by scintillation counting method
Method in brief: (§1)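 Competition uptake in germinating conidiospores of a Δ7 strain carrying single-copy fcyB driven by the uapA promoter, selected by pabA1 complementation. 0.5 μM ³H-substrate (adenine for line 1, hypoxanthine for line 3) was added together with a 1000-fold excess (500 μM) of analogue. Uptake was stopped after 1 min by freezing, immediate centrifugation and washing. Three experiments, each in triplicate.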

Aspergillus nidulans [2] = assay: Inhibition of Aspergillus nidulans FcyB expressed in germinating conidiospores of UapA, UapC, AzgA, FurD, FurA, FcyB, CntA transporter deficient Aspergillus nidulans assessed as [2,8 3H]-adenine uptake at 0.5 mM after 1 min by scintillation counting method relative to control; set-up: scale not given: the % may be the effect or the level left; method in brief: as §1
[3] = Inhibition of Aspergillus nidulans FcyB expressed in germinating conidiospores of UapA, UapC, AzgA, FurD, FurA, FcyB, CntA transporter deficient Aspergillus nidulans assessed as suppression of [2,8 3H]-adenine uptake after 1 min by scintillation counting method
Method in brief: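 In germinating conidiospores of a Δ7 strain expressing only FcyB (uapA promoter), 0.5 μM ³H-adenine uptake was measured over 1 min against varying analogue concentrations. Ki was derived from IC50 by Cheng–Prusoff, Ki = IC50/(1+[S]/Km), with [S] as the fixed radiolabelled substrate concentration. Values are averages of at least three independent experiments with three replicates per concentration point.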

In the case of `CN1CCN(c2nccc3c2ncn3C2CCCC2)CC1`, the inhibition (Aspergillus nidulans [1]) is reported as “Active”, the Activity (Aspergillus nidulans [2]) is reported as under 10% and the Ki [3] is reported as 38 µM.

For `Nc1nccc2c1ncn2C1CCCC1`, the inhibition (Aspergillus nidulans [1]) was “Active”, the Activity (Aspergillus nidulans [2]) was under 10% and the Ki [3] was 18 µM.

In the case of `c1ccc(CNc2nccc3c2ncn3C2CCCC2)cc1`, the inhibition (Aspergillus nidulans [1]) is reported as “Active”, the Activity (Aspergillus nidulans [2]) is reported as under 10% and the Ki [3] is reported as 21 µM.

For `CC(C)n1cnc2c(NCCN(C)C)nccc21`, the inhibition (Aspergillus nidulans [1]) was “Active”, the Activity (Aspergillus nidulans [2]) was under 10% and the Ki [3] was 72 µM.

With `CN(C)CCNc1nccc2c1ncn2C1CCCC1` the inhibition (Aspergillus nidulans [1]) was “Active”, the Activity (Aspergillus nidulans [2]) was under 10% and the Ki [3] was 95 µM.

With `CC(C)n1cnc2c(NCc3ccccc3)nccc21` the inhibition (Aspergillus nidulans [1]) was “Active”, the Activity (Aspergillus nidulans [2]) was under 10% and the Ki [3] was 5 µM.
